Measurements of several laboratories.
Lines come from different studies, so protocols differ.
Target: BDNF/NT-3 growth factors receptor (NTRK2, Homo sapiens, UniProt Q16620)

Cc1ccc(NC(=O)c2ccc(C)c(C(F)(F)F)c2)cc1C#Cc1nn(C2CCC(O)CC2)c2ncnc(N)c12 (stereo not shown)
remaining signal (cell-free assay; 10 µM): 4%

Cc1cnc(NC2CCOCC2)nc1-n1cnc(C(=O)NC(CN)c2cc(F)cc(Cl)c2)c1 (stereo not shown)
remaining activity (enzyme activity, inhibitor, radiometric; 1 µM): 110%

CCN(CC)CCNC(=O)c1c(C)[nH]c(/C=C2\C(=O)Nc3ccc(F)cc32)c1C
inhibition (cell-free assay; 0.3 µM): 70%

Nc1cnc(N2CCc3cc(S(=O)(=O)Nc4c(F)cc(Cl)cc4F)cc(N4CCCC4=O)c32)nc1
remaining binding (cell-free assay, competition with immobilised ligand; 1 µM): 100%

O=C(Nc1cccc(C(=O)Nc2ccc3[nH]ncc3c2)c1)Nc1cccc(C(F)(F)F)c1
inhibition (enzyme activity, inhibitor, FRET; 1 µM): 24.5%

CS(=O)(=O)NCC[C@H](NC(=O)c1cncc2c1cnn2-c1ccc(F)cc1)c1ccnc(S(C)(=O)=O)c1
remaining binding (cell-free assay, competition with immobilised ligand; 1 µM): 100%

O=C(Nc1ccc2[nH]ncc2c1)c1cccc(NC(=O)c2cc(C(F)(F)F)ccc2F)c1
inhibition (enzyme activity, inhibitor, FRET; 1 µM): 13.5%

O=C1Nc2ccc(Cl)cc2C1=Cc1cc(Cl)c(O)c(Cl)c1
remaining signal (cell-free assay; 0.5 µM): 61.1%

O=C(Nc1cccc(C(=O)Nc2ccc3[nH]ncc3c2)c1)Nc1ccccc1Cl
inhibition (enzyme activity, inhibitor, FRET; 1 µM): 20.6%

CC1=C(C#N)[C@@H](c2ccc3[nH]nc(C)c3c2)C(C#N)=C(c2ccc(Cl)cc2)N1
remaining binding (cell-free assay, competition with immobilised ligand; 1 µM): 85.2%

Oc1cccc(-c2nc(N3CCOCC3)c3oc4ncccc4c3n2)c1
remaining signal (cell-free assay; 0.5 µM): 90.2%

O=C1CCc2cc(Nc3cc(OC4CCOCC4)c([N+](=O)[O-])cc3Cl)ccc2N1
remaining binding (cell-free assay, competition with immobilised ligand; 1 µM): 100%

COc1cc2c(N3CCN(C(=O)Nc4ccc(OC(C)C)cc4)CC3)ncnc2cc1OCCCN1CCCCC1
remaining signal (cell-free assay; 0.5 µM): 81.7%

Cc1ccc(C(=O)NCc2ccsc2)cc1C#Cc1cn(C(C)C)c2ncnc(N)c12
activity vs control (enzyme activity, inhibitor; 1 µM): 58%

O=C(Nc1ccc2[nH]ncc2c1)c1cccc(NC(=S)Nc2cc(C(F)(F)F)cc(C(F)(F)F)c2)c1
inhibition (enzyme activity, inhibitor, FRET; 1 µM): 11.2%

N#CCCc1ccc2c(c1)-c1[nH]c3ccc([N+](=O)[O-])cc3c1CC(=O)N2
remaining signal (cell-free assay; 0.5 µM): 86.4%

C[C@H](c1ccc(F)cc1)N(Cc1cccc(C(=O)O)c1)C(=O)c1cnc2ccccc2c1
remaining binding (cell-free assay, competition with immobilised ligand; 1 µM): 100%

Cc1sc(C(=O)NC2COC2)cc1-n1cc(NC(=O)Nc2c(F)cccc2Cl)cn1
remaining activity (enzyme activity, inhibitor; 10 µM): 92.4%

Cc1nccc(COC(=O)N2C[C@@H]3[C@@H](CNC(=O)c4ccc5[nH]nnc5c4)[C@@H]3C2)n1
remaining binding (cell-free assay, competition with immobilised ligand; 1 µM): 100%

O=C(Nc1ccc(Br)cc1)Nc1cccc(C(=O)Nc2ccc3[nH]ncc3c2)c1
inhibition (enzyme activity, inhibitor, FRET; 1 µM): 15.7%

CC(C)(C)c1nc2c(s1)c1nc(N)ncc1c1ccc(NS(=O)(=O)c3c(F)cccc3F)c(F)c12
remaining activity (enzyme activity, inhibitor, radiometric; 1 µM): 65%

CCN(CC)c1ccc(C2=NNC(=O)CC2C)cc1[N+](=O)[O-] (stereo not shown)
remaining activity (enzyme activity, inhibitor; 10 µM): 87%

O=C(Nc1ccc2[nH]ncc2c1)c1cccc(NC(=S)Nc2ccc(C(F)(F)F)cc2)c1
inhibition (enzyme activity, inhibitor, FRET; 1 µM): 19.6%

CNC(=O)c1cc(Oc2ccc(NC(=O)Nc3ccc(Cl)c(C(F)(F)F)c3)cc2)ccn1
inhibition (cell-free assay; 10 µM): 99%

O=C(Nc1cccc(C(=O)Nc2ccc3[nH]ncc3c2)c1)Nc1ccccc1C(F)(F)F
inhibition (enzyme activity, inhibitor, FRET; 1 µM): 25.7%

CNC(=O)Nc1ccc2c(c1)[C@@]1(CC2)OC(=O)N(CC(=O)N(Cc2ccc(F)cc2)[C@@H](C)C(F)(F)F)C1=O
remaining binding (cell-free assay, competition with immobilised ligand; 1 µM): 89%

O=C(Nc1ccc(C(F)(F)F)cc1)Nc1cccc(C(=O)Nc2ccc3[nH]ncc3c2)c1
inhibition (enzyme activity, inhibitor, FRET; 1 µM): 14%

O=C(Nc1ccc(Oc2ccc(F)cc2)cc1)N1CCc2ncccc2[C@H]1c1ccc(F)cc1
remaining binding (cell-free assay, competition with immobilised ligand; 1 µM): 84%
